These results are taken from ChEMBL document CHEMBL4002602, “Design, Synthesis of Novel, Potent, Selective, Orally Bioavailable Adenosine A2A Receptor Antagonists and Their Biological Evaluation” (J Med Chem, 2017).

Molecules are shown by their SMILES. Activity calls are given as the source filed them. No cut-off for these calls is given here.

One series has as its target Cytochrome P450 2C9 (Homo sapiens, UniProt P11712). Kind of series: Inhibition of CYP2C9 in human liver microsomes at 5 to 25 uM using diclofenac as substrate preincubated for 5 mins with substrate followed by NADPH addition measured after 10 mins by LC-MS/MS analysis. Format: ADME. The following applies: microsomes, 10 min, 25 µM. On the technique in general: Liver microsomes are vesicles of endoplasmic reticulum, rich in cytochrome P450 enzymes.

Series [1] can be described thus: AUC (0 to t) in Wistar rat at 3 mg/kg, iv by LC/MS/MS analysis. The following applies: in vivo. Format: ADME, organism-based. The method, boiled down:
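Overnight-fasted male Wistar rats received a 3 mg/kg tail-vein solution (0.6 mg/mL, 5 mL/kg). Vehicle was 10% NMP with PEG300, Cremophor EL and/or HPβ-CD in 0.1 M acetate buffer, pH 4.2; co-solvents varied by compound. Serial K2EDTA blood samples (n=3/time point) taken 0.008–24 h. Plasma measured by LC/MS/MS; non-compartmental AUC0-t per animal.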

Series [2] addresses T1, Adenosine receptor A2b (Homo sapiens, UniProt P29275).
T1 sequence (P29275 whole entry): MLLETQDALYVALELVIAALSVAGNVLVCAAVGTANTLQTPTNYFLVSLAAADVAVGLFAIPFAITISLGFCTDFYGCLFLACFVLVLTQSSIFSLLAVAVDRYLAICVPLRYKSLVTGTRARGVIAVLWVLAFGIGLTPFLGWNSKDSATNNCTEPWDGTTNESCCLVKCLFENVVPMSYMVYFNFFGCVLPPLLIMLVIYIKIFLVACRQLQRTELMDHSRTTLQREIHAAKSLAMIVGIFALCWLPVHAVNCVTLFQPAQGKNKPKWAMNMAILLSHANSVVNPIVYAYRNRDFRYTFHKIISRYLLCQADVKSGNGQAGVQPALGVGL
Kind of series: Displacement of [3H]-MRS-1754 from human adenosine A2B receptor expressed in HEK293 cell membranes measured after 90 mins.

Series [3] concerns the target T2, Adenosine receptor A3 (Homo sapiens) (UniProt P0DMS8).
T2 sequence (whole entry): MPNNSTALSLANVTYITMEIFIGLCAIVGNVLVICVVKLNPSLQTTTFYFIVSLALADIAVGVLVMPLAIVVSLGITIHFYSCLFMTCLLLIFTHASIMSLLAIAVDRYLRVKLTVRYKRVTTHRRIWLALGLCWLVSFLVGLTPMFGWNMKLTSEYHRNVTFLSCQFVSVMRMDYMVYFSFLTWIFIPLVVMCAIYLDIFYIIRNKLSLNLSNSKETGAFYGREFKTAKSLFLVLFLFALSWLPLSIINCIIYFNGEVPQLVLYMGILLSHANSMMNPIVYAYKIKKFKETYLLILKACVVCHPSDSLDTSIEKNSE
In words: Displacement of [3H]-HEMADO from human adenosine A3 receptor expressed in HEK293 cell membranes at 1 uM measured after 90 mins relative to control. Background: In a radioligand displacement assay an active substance lowers the binding of a labelled ligand.

In another series the target is hERG (KCNH2) (Homo sapiens, UniProt Q12809). Kind of series: Inhibition of [3H]-astemizole binding to human ERG at 10 uM after 2 hrs by liquid scintillation counting method relative to control. The following applies: probe [3H]-astemizole.
A short description of series [4]: Elimination half-life in Wistar rat at 3 mg/kg, iv by LC/MS/MS analysis. It counts as ADME, organism-based. Particulars: in vivo, read-out: beta t1/2 (converted). The method, boiled down: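 Male Wistar rats (230 ± 15 g), fasted overnight, given 3 mg/kg IV via tail vein as a solution (0.6 mg/mL, 5 mL/kg) in NMP-based vehicles with acetate buffer pH 4.2. Serial plasma sampling (K2EDTA) from 0.008 to 24 h. Acetonitrile precipitation, then LC/MS/MS. Non-compartmental analysis per animal; mean of n=4.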

The test system of another series is Liver. Kind of series: Metabolic stability in rat liver microsomes assessed as metabolic rate at 1 uM preincubated for 5 mins followed by addition of NADPH measured after 3 to 30 mins by LC-MS/MS analysis. Format: ADME, microsome.
Series [5] is described as follows: Cmax in Wistar rat at 10 mg/kg administered via oral gavage by LC/MS/MS analysis. Format: ADME, organism-based. Further details: dose 10 mg/kg, route oral. The following applies: in vivo. The method, boiled down: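 Fasted male Wistar rats given 10 mg/kg PO as a suspension in 1% Tween 80, 0.5% w/v NaCMC. Serial plasma sampling (K2EDTA) at 0.25–24 h, acetonitrile precipitation, LC/MS/MS. Non-compartmental analysis per animal; bioavailability calculated against the 3 mg/kg IV group; mean of n=4.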

Series [6] deals with T3, Adenosine receptor A2b (Homo sapiens) (UniProt P29275).
T3 sequence (whole entry): T1 sequence (P29275 whole entry)
Kind of series: Antagonist activity at human adenosine A2B receptor expressed in HEK293 cell membranes assessed as decrease in NECA/forskolin-induced cAMP level at 10 uM pretreated for 15 mins followed by agonist addition for 15 mins and subsequent forskolin stimulation measured after 30 mins. Format: functional, cell-based. In outline: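 Whole HEK-A2B cells were seeded overnight and then pretreated with 1 U/ml ADA for 90 min at 37 °C and 5% CO2. Compound was added for 15 min, then 70 nM NECA for 15 min, at room temperature with mixing in incomplete DMEM with ADA. cAMP was read by HTRF (620/665 nm). Compounds ran at 12 concentrations in triplicate, with 10 μM as the highest tested concentration.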
A general note: Changes in cAMP serve as a functional read-out for many G protein-coupled receptors.

Series [7] deals with T3, Adenosine receptor A2b (Homo sapiens). In words: Displacement of [3H]-MRS-1754 from human adenosine A2B receptor expressed in HEK293 cell membranes at 1 uM measured after 90 mins relative to control.
The target in the next series is Adenosine receptor A2a (Homo sapiens, UniProt P29274). In words: Antagonist activity at human adenosine A2A receptor expressed in HEK293 cell membranes assessed as decrease in CGS-21680-induced cAMP level pretreated for 15 mins followed by agonist addition for 30 mins.
A further series deals with T4, Adenosine receptor A3 (Homo sapiens, UniProt P0DMS8).
T4 sequence (P0DMS8 whole entry): T2 sequence (whole entry)
Kind of series: Displacement of [3H]-HEMADO from human adenosine A3 receptor expressed in HEK293 cell membranes measured after 90 mins.

The target of a further series is Cytochrome P450 3A (Homo sapiens, UniProt P08684+P20815+Q9HB55+P24462). Kind of series: Inhibition of CYP3A in human liver microsomes at 5 to 25 uM using testosterone as substrate preincubated for 5 mins with substrate followed by NADPH addition measured after 10 mins by LC-MS/MS analysis. Format: ADME. Particulars: microsomes, 10 min, 25 µM.
Another series addresses CYP2D6 (Homo sapiens, UniProt P10635). In words: Inhibition of CYP2D6 in human liver microsomes at 5 to 25 uM using dextromethorphan as substrate preincubated for 5 mins with substrate followed by NADPH addition measured after 10 mins by LC-MS/MS analysis. It counts as ADME. The following applies: human liver microsomes, probe dextromethorphan.
Series [8] in a line: Half-life in rat hepatocytes at 1 uM by LC-MS/MS analysis. Format: ADME, cell-based, Hepatocyte.
The target in series [9] is T1, Adenosine receptor A2b. Kind of series: Antagonist activity at human adenosine A2B receptor expressed in HEK293 cell membranes assessed as decrease in NECA/forskolin-induced cAMP level pretreated for 15 mins followed by agonist addition for 15 mins and subsequent forskolin stimulation measured after 30 mins. Format: functional, cell-based.
A short description of series [10]: Protein binding in rat serum at 1 uM after 6 hrs by HT dialysis method. It counts as ADME, cell-free. The following applies: read-out: PB (converted).
In the next series the target is CYP1A2 (Homo sapiens, UniProt P05177). Kind of series: Inhibition of CYP1A2 in human liver microsomes at 5 to 25 uM using phenacetin as substrate preincubated for 5 mins with substrate followed by NADPH addition measured after 10 mins by LC-MS/MS analysis. Particulars: human liver microsomes, probe phenacetin. Format: ADME.
Chain of CYP1A2 (P05177 whole entry): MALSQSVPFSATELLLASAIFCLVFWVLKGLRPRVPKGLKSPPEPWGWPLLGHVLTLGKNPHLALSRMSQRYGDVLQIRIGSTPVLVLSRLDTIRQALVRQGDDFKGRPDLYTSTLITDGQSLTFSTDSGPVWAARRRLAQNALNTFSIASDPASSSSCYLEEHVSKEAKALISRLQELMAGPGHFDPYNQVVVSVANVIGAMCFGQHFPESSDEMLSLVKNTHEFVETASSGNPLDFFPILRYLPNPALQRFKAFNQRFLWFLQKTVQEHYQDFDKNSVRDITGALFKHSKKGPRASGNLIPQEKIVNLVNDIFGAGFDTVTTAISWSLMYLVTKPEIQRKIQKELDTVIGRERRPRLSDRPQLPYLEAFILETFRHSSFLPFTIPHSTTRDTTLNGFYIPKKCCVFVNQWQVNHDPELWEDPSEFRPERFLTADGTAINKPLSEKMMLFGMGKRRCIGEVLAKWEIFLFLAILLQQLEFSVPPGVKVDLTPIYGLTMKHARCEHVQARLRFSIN

Chain of Adenosine receptor A2a (P29274 whole entry): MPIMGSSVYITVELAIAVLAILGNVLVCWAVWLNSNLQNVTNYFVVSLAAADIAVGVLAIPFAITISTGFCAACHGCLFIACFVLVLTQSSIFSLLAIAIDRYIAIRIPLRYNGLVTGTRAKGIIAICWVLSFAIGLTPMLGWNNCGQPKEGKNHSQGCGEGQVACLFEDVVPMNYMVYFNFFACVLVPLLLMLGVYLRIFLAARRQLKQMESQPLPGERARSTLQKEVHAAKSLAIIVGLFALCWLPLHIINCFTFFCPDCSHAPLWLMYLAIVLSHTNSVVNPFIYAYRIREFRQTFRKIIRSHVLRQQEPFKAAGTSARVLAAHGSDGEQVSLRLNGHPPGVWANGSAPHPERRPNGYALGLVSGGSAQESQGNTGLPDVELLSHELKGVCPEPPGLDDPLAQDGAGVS
Chain of Cytochrome P450 2C9 (P11712 whole entry): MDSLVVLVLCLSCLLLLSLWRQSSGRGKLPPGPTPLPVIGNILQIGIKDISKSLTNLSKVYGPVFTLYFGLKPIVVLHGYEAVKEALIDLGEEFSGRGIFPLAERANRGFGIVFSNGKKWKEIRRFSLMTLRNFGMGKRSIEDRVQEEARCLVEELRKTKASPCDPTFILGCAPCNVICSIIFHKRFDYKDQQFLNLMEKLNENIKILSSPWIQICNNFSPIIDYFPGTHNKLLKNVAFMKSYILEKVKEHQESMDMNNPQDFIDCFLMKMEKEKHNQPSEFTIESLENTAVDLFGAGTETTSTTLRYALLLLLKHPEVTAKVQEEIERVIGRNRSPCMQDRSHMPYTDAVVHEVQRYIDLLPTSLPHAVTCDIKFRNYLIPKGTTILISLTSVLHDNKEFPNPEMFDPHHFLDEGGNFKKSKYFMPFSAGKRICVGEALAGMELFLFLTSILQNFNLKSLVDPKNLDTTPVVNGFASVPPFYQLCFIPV
Chain of hERG (KCNH2) (Q12809 whole entry): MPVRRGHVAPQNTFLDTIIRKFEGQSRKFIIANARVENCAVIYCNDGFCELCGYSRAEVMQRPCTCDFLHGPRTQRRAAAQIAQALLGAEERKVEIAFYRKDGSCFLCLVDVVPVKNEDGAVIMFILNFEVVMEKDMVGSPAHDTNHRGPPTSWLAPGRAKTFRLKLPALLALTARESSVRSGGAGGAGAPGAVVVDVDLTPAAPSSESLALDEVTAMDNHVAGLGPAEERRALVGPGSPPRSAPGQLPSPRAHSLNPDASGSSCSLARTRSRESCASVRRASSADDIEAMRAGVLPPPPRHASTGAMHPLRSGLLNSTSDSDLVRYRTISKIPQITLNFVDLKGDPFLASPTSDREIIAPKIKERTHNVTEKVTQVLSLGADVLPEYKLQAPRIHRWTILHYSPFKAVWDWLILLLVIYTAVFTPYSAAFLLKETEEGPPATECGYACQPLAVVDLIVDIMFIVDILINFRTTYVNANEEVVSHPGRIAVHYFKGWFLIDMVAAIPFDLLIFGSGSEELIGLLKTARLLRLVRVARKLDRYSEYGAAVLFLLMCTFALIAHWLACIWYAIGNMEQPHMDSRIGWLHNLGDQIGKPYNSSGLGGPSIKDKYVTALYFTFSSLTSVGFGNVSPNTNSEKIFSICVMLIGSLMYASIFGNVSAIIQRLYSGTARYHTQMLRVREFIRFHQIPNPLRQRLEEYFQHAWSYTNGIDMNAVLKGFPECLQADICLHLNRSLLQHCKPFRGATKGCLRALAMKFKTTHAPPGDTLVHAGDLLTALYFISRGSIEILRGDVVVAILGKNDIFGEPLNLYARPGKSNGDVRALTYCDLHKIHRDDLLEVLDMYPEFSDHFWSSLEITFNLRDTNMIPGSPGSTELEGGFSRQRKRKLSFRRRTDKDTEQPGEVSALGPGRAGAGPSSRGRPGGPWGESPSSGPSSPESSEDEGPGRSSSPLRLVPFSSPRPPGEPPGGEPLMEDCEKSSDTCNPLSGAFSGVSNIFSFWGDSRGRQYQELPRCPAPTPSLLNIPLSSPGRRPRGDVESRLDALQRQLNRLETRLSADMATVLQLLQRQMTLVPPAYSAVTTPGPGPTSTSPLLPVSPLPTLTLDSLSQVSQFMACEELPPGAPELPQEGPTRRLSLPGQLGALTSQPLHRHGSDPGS
Chain of CYP2D6 (P10635 whole entry): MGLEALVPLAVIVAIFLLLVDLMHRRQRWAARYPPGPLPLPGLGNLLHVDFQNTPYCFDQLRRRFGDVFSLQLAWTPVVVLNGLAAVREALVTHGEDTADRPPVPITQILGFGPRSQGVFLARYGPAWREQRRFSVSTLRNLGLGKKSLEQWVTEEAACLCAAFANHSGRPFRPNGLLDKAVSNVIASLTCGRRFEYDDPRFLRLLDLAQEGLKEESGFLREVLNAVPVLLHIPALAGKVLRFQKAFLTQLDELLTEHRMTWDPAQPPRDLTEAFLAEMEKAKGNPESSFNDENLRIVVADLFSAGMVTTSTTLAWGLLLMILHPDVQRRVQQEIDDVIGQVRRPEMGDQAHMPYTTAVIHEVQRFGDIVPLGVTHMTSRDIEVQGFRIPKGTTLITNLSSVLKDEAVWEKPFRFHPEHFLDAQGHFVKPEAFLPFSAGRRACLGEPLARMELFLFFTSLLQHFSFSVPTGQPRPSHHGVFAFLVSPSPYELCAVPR

One may read the AUC(0-t) as exposure summed from dosing to a finite time, without extrapolation to infinity. Usually Ki stands for a measure of affinity in units of concentration, obtained from inhibition or displacement. The term inhibition denotes the relative decrease from the control value, in per cent. Lower therefore signals little suppression. In general, Cmax refers to the highest concentration seen after dosing. Regarding `COc1ccc(N2CCOCC2)c2sc(NC(=O)C(C)(C)Oc3ccc(F)cc3)nc12`, the “inhibition (INH)” value on Cytochrome P450 2C9 and against Cytochrome P450 3A was “Not Active” each time. This compound yielded an AUC(0-t) in series [1] of 7.6 µM·h. The Ki on Adenosine receptor A2b [2] was determined as 10000 nM; on Adenosine receptor A2a it was 4.2 nM; on Adenosine receptor A3, 5000 nM. Also, the inhibition in series [3] was determined as 11%; in series [7], 0%. Besides, on hERG (KCNH2), the inhibition at 2 h, 10 µM is under 5%. The half-life in series [4] was 6.3 h. For the same compound, the Drug metabolism in the series on Liver was 0.04 nmol/min/mg. Also, the highest level in series [5] (Cmax) was 190 nM. In [6], the result was inactive.
The IC50 is the concentration needed to halve the response being measured. The low end stands for inhibition by little substance, the high end for a need for much substance. `CCN(CC)C1CCC(C)(C(=O)Nc2nc3c(OC)ccc(N4CCOCC4)c3s2)CC1` (configuration not stated): the IC50 at 10 min on CYP2D6 and against CYP1A2 was over 50000 nM in each case. In series [8], the half-life at 1 µM is over 1 h. In series [1], this compound returned an AUC(0-t) of 2.7 µM·h. Moreover, the Ki at Adenosine receptor A2b [2] stood at 500 nM; at Adenosine receptor A2b [9], 650 nM; on Adenosine receptor A2a it was 0.2 nM. Besides, the fraction unbound at 6 h, 1 µM in series [10] is 0.24. The inhibition at 2 h, 10 µM on hERG (KCNH2) was found to be 13%. In addition, in series [4], the half-life is 2.4 h. In addition, in the series with Liver, the Drug metabolism is on record as 0.01 nmol/min/mg. In addition, in series [5], the highest level (Cmax) was 2020 nM.
On to `COc1cnc(N2CCOCC2)c2sc(NC(=O)C(C)(C)Oc3ccc(F)cc3)nc12`, for which the “inhibition (INH)” value on Cytochrome P450 2C9 and at Cytochrome P450 3A was “Not Active” throughout. The compound also showed an AUC(0-t) in series [1] of 16.4 µM·h. The Ki at Adenosine receptor A2b [2] stood at 1400 nM; on Adenosine receptor A2b [9], 2000 nM; at Adenosine receptor A2a, 6.5 nM; at Adenosine receptor A3, 400 nM. The inhibition amounted to 46% in [3] and 24% in series [7]. This compound gave an inhibition at 2 h, 10 µM on hERG (KCNH2) of under 10%. The half-life in [4] is 5.4 h. Moreover, in the series on Liver, the Drug metabolism was under 0.04 nmol/min/mg. The same compound returned a Cmax in [5] of 1100 nM.
Turning to `COc1ccc(N2CCOCC2)c2sc(NC(=O)C(C)(C)Oc3ccc(F)c(F)c3)nc12`, the “inhibition (INH)” value against Cytochrome P450 2C9 and on Cytochrome P450 3A was “Not Active” in each case. The AUC(0-t) in series [1] is 10.7 µM·h. Further, the figures for the Ki on Adenosine receptor A2b [2], on Adenosine receptor A2a and at Adenosine receptor A3 were 5000 nM, 2.4 nM and 500 nM, respectively. Besides, the inhibition in series [3] worked out at 28%; in series [7], 34%. At hERG (KCNH2), this compound had an inhibition at 2 h, 10 µM of under 5%. The half-life in series [4] was 5.5 h. For the same compound, in the series on Liver, the Drug metabolism is recorded as 0.09 nmol/min/mg. This compound also showed a Cmax in series [5] of 1330 nM. Besides, the outcome in [6] was inactive.
`COc1ccc(N2CCOCC2)c2sc(NC(=O)C3(C)CCC(C)(O)CC3)nc12` (configuration not stated): the IC50 at 10 min against CYP2D6 and on CYP1A2 was over 25000 nM in each case. Also, the half-life at 1 µM in [8] was over 1 h. In addition, the AUC(0-t) in [1] was found to be 3.7 µM·h. For the same compound, the Ki on Adenosine receptor A2b [2] was found to be 500 nM; at Adenosine receptor A2b [9], 2000 nM; at Adenosine receptor A2a it was 0.25 nM. Also, in series [10], the fraction unbound at 6 h, 1 µM was 0.13. For the same compound, in series [4], the half-life is 0.6 h. Also, the Drug metabolism with Liver is reported as under 0.04 nmol/min/mg. In [5], this compound yielded a Cmax of 5400 nM.
